From PubChem BioAssay
p-CIP stab down – p/CIP-EGFP fusion destabilizers, primary screen, fluorescence, F442A cells; Q05BA5; 16 h; decrease of EGFP signal, % at 10 µM; 0.01% of 290,000 active; AID 1984, 2009;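 active means EGFP signal decrease of at least 30% at 10 µM or well 3 SD below plate mean, unless failing retest; inactive means the rest, including hits failing retest or dose response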
Pemphigus Ab inh – inhibitors of pemphigus antibody binding to DSG3, primary screen, biochemical, bead-based, flow cytometry, scFv-GFP | AID 588358, 2011 | binding (percent of control), % at 10 µM | 0.48% of 310,000 active | DSG3-coupled beads, scFv-anti-DSG3-GFP binding; active compounds read low;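 active means binding more than 3 SD below its plate's average and above zero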;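 further: hits lower antibody fragment binding to DSG3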
CHT inh – inhibitors of human choline transporter CHT; 0.86% of 310,000 active; B-score at 10 µM; CHT-expressing cells, membrane potential dye, choline response; active compounds read low; High affinity choline transporter 1 (Homo sapiens), Q9GZV3; AID 488975, 2010;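 active means B-score over 3 SD under the library average, and starting fluorescence ratio not unusually high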;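 further: choline stimulus applied at its EC90 after an EC20 pre-addition; B-score computed on integrated fluorescence ratio after choline addition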
Target sequence (Q9GZV3 whole entry, looked up): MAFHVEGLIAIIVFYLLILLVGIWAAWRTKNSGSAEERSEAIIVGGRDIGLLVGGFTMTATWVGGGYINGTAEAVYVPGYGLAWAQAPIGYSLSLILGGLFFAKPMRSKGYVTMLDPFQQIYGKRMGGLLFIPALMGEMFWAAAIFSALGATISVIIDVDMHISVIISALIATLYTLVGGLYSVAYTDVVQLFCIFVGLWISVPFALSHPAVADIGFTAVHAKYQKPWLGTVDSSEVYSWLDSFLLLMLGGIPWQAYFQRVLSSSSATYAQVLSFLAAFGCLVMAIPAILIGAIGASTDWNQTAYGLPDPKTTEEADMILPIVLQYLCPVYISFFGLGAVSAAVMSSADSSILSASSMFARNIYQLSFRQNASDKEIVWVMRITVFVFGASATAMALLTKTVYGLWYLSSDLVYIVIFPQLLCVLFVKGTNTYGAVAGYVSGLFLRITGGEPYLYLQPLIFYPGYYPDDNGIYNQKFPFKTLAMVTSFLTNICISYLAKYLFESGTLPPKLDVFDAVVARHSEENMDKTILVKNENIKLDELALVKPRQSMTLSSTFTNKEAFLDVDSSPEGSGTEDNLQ
GPR7 antag – GPR7 receptor antagonists, primary screen, cell-based, fluorescence, single concentration; Neuropeptides B/W receptor type 1 (Homo sapiens), P48145; inhibition, % at 4.4 µM; GPR7-expressing cells, fluorescence antagonist assay; 1.1% of 290,000 active; in the data active means inhibition above about 16%, passing the limit was not always enough;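 further: cells stimulated with the agonist NPW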
T cell modulator – modulators of CD8 T cell-vesicle binding, primary screen, mouse 2C CD8+ T cells, flow cytometry; 2C CD8+ T cell-vesicle binding; active compounds read low; 0.068% of 330,000 active; response (vesicle binding), % at 7 µM;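 active means response, share of CD8 T cells binding vesicles, and their 90th percentile fluorescence all below set limits, cut at about 80% in these data, passing the limit was not always enough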;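 further: values below 100% mean blocked vesicle binding to the CD8+ T cells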
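Assay system – 2C mouse CD8+ T cells · Also added – QL9-loaded Drosophila micro-vesicles · Timing – Cell–vesicle co-incubation 1.5 h at 37 °C, staining 20 min on ice · Signal – flow cytometry of vesicle-bound cells · Measure – percent CD8+ FL2 mean versus row control · Controls – Peptide-free naked vesicles (low) and QL9 vesicles with 0.7% DMSO vehicle (high)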
CHT allo act – CHT positive allosteric modulators, primary screen, cell-based, membrane potential dye, choline EC20. CHT-expressing cells; active compounds read high; LV-AA mutant CHT in HEK293 cells. AID 488977, 2010. 0.49% of 310,000 active. B-score at 10 µM;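 active means initial fluorescence not abnormally high and integrated response B-score, plate-corrected, over 3 SD above library mean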
CHT act confirm – CHT activators, confirmation, cell-based, membrane potential dye, duplicate; shares compounds with CHT allo act; CHT-expressing cells, membrane potential dye fluorescence (FDSS); % of choline EC20–EC90 response window; HEK293 expressing CHT LV-AA mutant; choline added at its EC20; activation, % at 10 µM; 91% of 2,500 active;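 active means primary screen active, with duplicate mean activation above negative control mean plus 3 SD, cut at about 11% in these data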
HEK293 MP dye – membrane potential response in parental HEK293 cells, counter-screen for CHT activator project, cell-based, membrane potential dye. shares compounds with CHT allo act. 62% of 2,500 active. membrane potential dye fluorescence (FDSS); measured after EC20 choline addition. ratio readout change at 10 µM, hits read low. AID 623908, 2012;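 active means duplicate-averaged ratio beyond 3 SD from buffer wells, up or down, though filed actives are nearly all decreases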
Each line names hits and unclear results; the compound was inactive in the other large screens (follow-up assays come after a bar, where shown). The list is not random: actives were taken first. Their share in the collection is about 2.3%.

O=[N+]([O-])c1ccc(C[n+]2cc(-c3ccc(Cl)c(Cl)c3)n3c2CCCCC3)cc1	none | CHT act confirm 34 | HEK293 MP dye -33
O=C(NC1CC2CCC(C1)N2Cc1ccco1)c1ccccc1 (centres undefined)	CHT allo act 7.7 | CHT act confirm inactive | HEK293 MP dye inactive
C/C(NCCc1ccccc1)=C1/CCOC1=O	none (no result: p-CIP stab down, CHT inh, GPR7 antag, T cell modulator, CHT allo act)
Cc1ccc2c(c1)C(c1ccc(O)cc1)(c1ccc(O)cc1)C(=O)N2C	CHT allo act 6.37 | CHT act confirm inactive | HEK293 MP dye inactive
Cc1cc(N2CCOCC2)c2c(N)c(Br)cc(C)c2n1	CHT allo act 9.8 | CHT act confirm 45 | HEK293 MP dye -66
COc1ccc(NC(=O)CN(C2CCCCC2)S(C)(=O)=O)cc1OC	none
Cc1nn(C2CCS(=O)(=O)C2)c(C)c1CN(C)C(=O)c1ccc(F)cc1 (centres undefined)	none (no result: p-CIP stab down, CHT inh, GPR7 antag, T cell modulator, CHT allo act)
COc1ccc(-n2nc(C(=O)NCC(=O)Nc3cccc(Cl)c3)c3ccccc3c2=O)cc1OC	none
CCN(CC)c1nc(N)c2c(N)nc3c(c2c1C#N)CC(c1ccccc1)O3 (centres undefined)	CHT allo act 6.54 | CHT act confirm 25.5 | HEK293 MP dye inactive
Cc1ccc([N+](=O)[O-])cc1N	none
O=C(OCC(=O)c1ccc[nH]1)c1ccc(S(=O)(=O)C(F)F)cc1	none (no result: p-CIP stab down, CHT inh, GPR7 antag, T cell modulator, CHT allo act)
O=C(NCc1nnc(SCC(=O)N2CCOCC2)o1)c1ccccc1	none (no result: p-CIP stab down, CHT inh, GPR7 antag, T cell modulator, CHT allo act)
CCOC(=O)c1ccc2ncc(C(=O)OCC)c(NCCN(C)C)c2c1	none (no result: p-CIP stab down) | CHT act confirm 36 | HEK293 MP dye -36
COc1ccc(C)cc1NC(=O)CNc1ccccc1CN(C)C1CCCCC1	CHT allo act 6.4 | CHT act confirm 22 | HEK293 MP dye inactive
Cc1cc(N2CCN(C(=O)Nc3ccccc3C#N)CC2)c2ccccc2n1	none | CHT act confirm 56.4 | HEK293 MP dye -81.9
COc1ccc(NC(=O)N(C)C[C@H]2OCCCC[C@@H](C)Oc3ccc(N(C)C)cc3C(=O)N([C@H](C)CO)C[C@@H]2C)cc1	none (no result: p-CIP stab down, CHT inh, GPR7 antag, T cell modulator, CHT allo act)
CCCc1cc(NCc2ccccn2)n2c(nc3ccccc32)c1C#N	none
CCOc1cc(N2CCOCC2)c(OCC)cc1NC(=O)COC(=O)c1cc2ccccc2cc1O	CHT allo act 7.47 | CHT act confirm 16.6 | HEK293 MP dye inactive
c1cc2c3c(cccc3c1)-c1cnccc1-2	none (no result: p-CIP stab down, CHT inh, GPR7 antag, T cell modulator, CHT allo act)
CN(C)C(CNC(=O)c1ccc(NS(=O)(=O)c2ccc(F)cc2)cc1)c1ccco1 (centres undefined)	none (no result: p-CIP stab down, GPR7 antag)
CC1CN=C(c2ccccc2)O1 (centres undefined)	none (no result: p-CIP stab down, CHT inh, GPR7 antag, T cell modulator, CHT allo act)
Cc1nc2sc3c(c2c(=N)n1N)CC(C)(C)OC3	CHT allo act 8.41 | CHT act confirm 63.2 | HEK293 MP dye -46.7
C[C@H](CO)N1C[C@H](C)[C@@H](CN(C)S(=O)(=O)c2ccccc2F)OCc2cnnn2CCCC1=O	none (no result: p-CIP stab down, CHT inh, GPR7 antag, T cell modulator, CHT allo act)
Cc1cccn2c(=O)c3cc(C(=O)N4COCC4(C)C)sc3nc12	none | CHT act confirm 35 | HEK293 MP dye -30
CCOc1ccc(S(=O)(=O)N2CCCCC2)cc1NC(=O)C1CSC2(C)CCC(=O)N12 (centres undefined)	none (no result: p-CIP stab down, GPR7 antag) | CHT act confirm 25.5 | HEK293 MP dye inactive
COCCNC(=O)c1cc2c(=O)n(C)c3ccccc3c2n1C	none
Nc1c(N(Cc2ccccc2)C(=O)COc2ccc([N+](=O)[O-])cc2)c(=O)[nH]c(=O)n1Cc1ccccc1	none (no result: p-CIP stab down, CHT inh, GPR7 antag, T cell modulator, CHT allo act)
Cc1cc(C)c(/C=N/NC(N)=O)c(C)c1/C=N/NC(N)=O	CHT allo act 6.4 | CHT act confirm 47 | HEK293 MP dye -62
CCOc1ccc(-n2c(-c3ccccc3)c[n+]3c2CCC3)cc1	none | CHT act confirm 43 | HEK293 MP dye -30
COc1ccc2c(c1)c(C(=O)CN1CCC3(CC1)OCCO3)c(C)n2C	CHT allo act 6.4 | CHT act confirm 15 | HEK293 MP dye -41
CC(C)(C)OC(=O)N(CCc1ccccc1)Cc1ccccc1OCc1cccc(NC(=O)C2CCCC2)c1	none (no result: p-CIP stab down, CHT inh, GPR7 antag, T cell modulator, CHT allo act)
COCCSc1nc2c(c(=O)[nH]c(=O)n2C)n1CCCc1ccccc1	none
Clc1ccc(-c2c[n+](Cc3cccc(Cl)c3)c3n2CCC3)cc1	CHT allo act 8.1 | CHT act confirm 69 | HEK293 MP dye -54
O=C(NCCO)c1ccc2c3n(nc2c1)-c1ccc(Cl)cc1CO3	CHT allo act 8.64 (no result: GPR7 antag) | CHT act confirm 19.8 | HEK293 MP dye -22.7
CC(=O)N(Cc1ccco1)C1(C(=O)NC2CCCCC2)CCCCC1	none
COc1ccc(C[C@H]2CN3C(=NC[C@@H]3C(C)C)N2CCNC(=O)CCC2CCCCC2)cc1	none
O=C(NNC(=S)Nc1cccc(C(F)(F)F)c1)c1cccc(Cl)c1	none
O=C1CC2(CCN(C(=O)c3ccccc3Cl)CC2)Oc2ccccc21	none (no result: p-CIP stab down, GPR7 antag) | CHT act confirm inactive | HEK293 MP dye inactive
Cc1cc(NC(=O)CSc2ccc3nnc(-c4ccccn4)n3n2)no1	CHT allo act 8.1 | CHT act confirm 47 | HEK293 MP dye -43
Cc1cn(CC(=O)N(C)Cc2ccco2)c(=O)[nH]c1=O	none (no result: p-CIP stab down, CHT inh, GPR7 antag, T cell modulator, CHT allo act)
CN=c1scc(-c2ccc(Br)cc2)n1C	none | CHT act confirm 35 | HEK293 MP dye -44
O=C(O)C1=CCC=CC1C(=O)O (centres undefined)	none (no result: p-CIP stab down, CHT inh, GPR7 antag, T cell modulator, CHT allo act)
COc1ccc(N2CCN(C(=O)COC(=O)c3ccccc3OCc3ccc(F)cc3)CC2)cc1	CHT allo act 6.8 (no result: p-CIP stab down, GPR7 antag) | CHT act confirm 20 | HEK293 MP dye inactive
N#CC(=C(O)COC(=O)CCCNC(=O)c1ccc(Cl)cc1)c1nc2ccccc2[nH]1	none (no result: p-CIP stab down, CHT inh, GPR7 antag, T cell modulator, CHT allo act)
COc1cc(C(=O)N/N=C/c2ccsc2C)cc(OC)c1OC	none | CHT act confirm 18.7 | HEK293 MP dye inactive
COc1ccc(-c2nc(-c3ccncc3)no2)c(OC)c1	none
CCOc1cc(C2C(C(=O)OC)=CN(Cc3ccc(Cl)cc3)C=C2C(=O)OC)ccc1O	none | CHT act confirm 20 | HEK293 MP dye inactive
CCOC(=O)c1cnc2ccc(C)cc2c1N(C)Cc1ccccc1	none | CHT act confirm 28 | HEK293 MP dye inactive
